Here are results for seven compounds from article PMC8911528 (Organic & biomolecular chemistry, 2021).

Experiment [1] addresses T1, SF3B subunit of the spliceosome (Homo sapiens, UniProt O75533+Q7RTV0). Conditions: cited from earlier work.
Experiment [2] addresses T1, SF3B subunit of the spliceosome. As to the kind of experiment: In vitro splicing assay. Particulars: for reduction in splicing inhibitory potency compared to herboxidiene: relative to herboxidiene. The format is biochemical. In short, it runs like this:
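Radiolabeled RNA splicing substrate incubated in human cell nuclear extract with a dose range of test compound or DMSO control. RNA resolved by denaturing PAGE and bands quantified by phosphorimaging. Splicing efficiency is mRNA over total substrate RNA, normalised to DMSO. IC50 (half-maximal reduction of splicing versus DMSO) is from nonlinear regression, [inhibitor] vs normalised response, on three independent measurements, with 95% confidence intervals.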

In another experiment the test system is WI-38. Conditions: human normal fibroblast cell line WI-38; cited from earlier work.
The test system of another experiment is human cells. Conditions: cited from earlier work.

As for 5(R)-hydroxy herboxidiene [Compound 6], the “splicing inhibition relative to herboxidiene” value in experiment [1] is “slightly lower splicing inhibition than herboxidiene”.

What is called IC50 is the concentration that gives 50% inhibition. The compound `C=C1CC[C@H](CC(=O)O)O[C@@H]1/C(C)=C/C=C/[C@@H](C)C[C@@]1(C)O[C@@H]1[C@H](C)[C@@H](OC)[C@@H](C)O` [Compound 12, 2-((2R,6S)-6-((S,2E,4E)-7-((2R,3R)-3-((2R,3R,4R)-4-hydroxy-3-methoxypentan-2-yl)-2-methyloxiran-2-yl)-6-methylhepta-2,4-dien-2-yl)-5-methylenetetrahydro-2H-pyran-2-yl)acetic acid] had an IC50 in experiment [2] of 400 nM.

Regarding `CO[C@H]([C@@H](C)[C@H]1O[C@]1(C)C[C@H](C)/C=C/C=C(\C)[C@H]1O[C@@H](CC(=O)O)CC[C@H]1C)[C@@H](C)O` [Compound 13, 2-((2R,5R,6S)-6-((S,2E,4E)-7-((2R,3R)-3-((2R,3R,4R)-4-hydroxy-3-methoxypentan-2-yl)-2-methyloxiran-2-yl)-6-methylhepta-2,4-dien-2-yl)-5-methyltetrahydro-2H-pyran-2-yl)acetic acid], in experiment [2], it took 2500 nM to reach half-maximal inhibition (IC50) and the “reduction in splicing inhibitory potency compared to herboxidiene” value is listed as “about 6 fold”.

As to `CO[C@H]([C@@H](C)[C@H]1O[C@]1(C)C[C@H](C)/C=C/C=C(\C)[C@H]1O[C@@H](CC(=O)O)CCC12CC2)[C@@H](C)O` [Compound 14, 2-((4S,6R)-4-((S,2E,4E)-7-((2R,3R)-3-((2R,3R,4R)-4-hydroxy-3-methoxypentan-2-yl)-2-methyloxiran-2-yl)-6-methylhepta-2,4-dien-2-yl)-5-oxaspiro[2.5]octan-6-yl)acetic acid], 5200 nM corresponded to half-maximal inhibition in experiment [2] (IC50). Moreover, the “loss of splicing inhibitory activity compared to gem-dimethyl derivative” value in experiment [2] (relative to gem-dimethyl derivative 15) is reported as 5 fold.

For `CO[C@H]([C@@H](C)[C@H]1O[C@]1(C)C[C@H](C)/C=C/C=C(\C)[C@H]1O[C@@H](CC(=O)O)CCC1(C)C)[C@@H](C)O` [Compound 15, 2-((2R,6S)-6-((S,2E,4E)-7-((2R,3R)-3-((2R,3R,4R)-4-hydroxy-3-methoxypentan-2-yl)-2-methyloxiran-2-yl)-6-methylhepta-2,4-dien-2-yl)-5,5-dimethyltetrahydro-2H-pyran-2-yl)acetic acid], the “reduction in splicing inhibitory potency compared to herboxidiene” value in experiment [2] was 3 fold.

Turning to `CO[C@H]([C@@H](C)[C@H]1O[C@]1(C)C[C@H](C)/C=C/C=C(\C)[C@H]1O[C@@H](CC(=O)O)CC[C@@H]1C)[C@@H](C)O` [herboxidiene], the cell cycle arrest result in the experiment on WI-38 is “induces both G1 and G2/M cell cycle arrest”.

As for C6 desmethyl herboxidiene [Compound 8], the splicing inhibitory activity result in experiment [1] is on record as “slightly lower splicing inhibitory activity”. Also, the “anticancer activity in human cells” value with human cells was “slightly lower”.
